Results taken from ChEMBL document CHEMBL2163310, “Critical effect of peptide cyclization on the potency of peptide inhibitors against Dengue virus NS2B-NS3 protease” (J Med Chem, 2012).
Calls of active or inactive are those of the source. The calls are words filed in the database; no cut-off is given here. Positions of bridges follow the written chain, without caps; N, C: chain ends. Residues, ends and D or L forms follow the SMILES beside them.

How the values were obtained:
[1] = Inhibition of Dengue Virus 2 NS2B-NS3 protease using Benzoyl-Nle-Lys-Arg-Arg-AMC as substrate incubated for 3 mins prior to substrate addition by fluorimetric analysis; design: species or system dengue virus type 2
How it was run: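 Ki by Dixon plot (1/v vs inhibitor) at 33 and 66 μM substrate. Fluorescence ex 356/em 438 nm; triplicate means.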

[2] = Chemical stability at 16. 7 uM measured every 30 mins of 2.5 hrs in presence of Dengue Virus 2 NS2B-NS3 protease; type: physicochemical
[3] = Drug degradation assessed as compound activity lost at 6.7 uM measured every 30 mins of 2.5 hrs in presence of Dengue Virus 2 NS2B-NS3 protease; type: physicochemical; settings: Dengue virus 2, Dengue virus 2 NS2B-NS3 protease; read-out: Drug degradation
[4] = Drug degradation assessed as compound activity lost at 3.3 uM measured every 30 mins of 2.5 hrs in presence of Dengue Virus 2 NS2B-NS3 protease; type: physicochemical; settings: Dengue virus 2, Dengue virus 2 NS2B-NS3 protease; read-out: Drug degradation
[5] = Inhibition of trypsin using N-benzoyl-DL-arginine-p-nitroanilide as substrate by […] analysis
[6] = Chemical stability assessed as compound remaining after 4 hrs in presence of trypsin; type: physicochemical; settings: read-out: Stability
How it was run: (§1)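 Peptide incubated with trypsin in 0.05 M Tris-HCl pH 7.8, 20 mM CaCl2 at 37 °C, or with cathepsin S in 50 mM NaAc pH 4.5, 25 mM NaCl, 5 mM DTT at room temperature. Digests analysed on HPLC C18 analytical column for remaining intact peptide.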

[7] = Chemical stability assessed as compound remaining after 4 hrs in presence of cathepsin S; type: physicochemical; how it was run: as §1
dengue virus type 2 = assay: Inhibition of Dengue Virus 2 NS2B-NS3 protease using Benzoyl-Nle-Lys-Arg-Arg-AMC as substrate at 167 uM incubated for 3 mins prior to substrate addition by fluorimetric analysis
How it was run: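 Enzyme preincubated with inhibitor for 3 min at 37 °C before adding Bz-Nle-Lys-Arg-Arg-AMC substrate. Residual activity read by fluorescence, excitation 356 nm, emission 438 nm. Triplicate measurements averaged.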

[8] = Chemical stability after 30 mins in presence of trypsin; type: physicochemical; settings: isolated protein, 0.5 h; how it was run: as §1

N=C(N)NCCC[C@@H]1NC(=O)[C@H](CCCCN)NC(=O)[C@H](Cc2ccc(O)cc2)NC(=O)CNC(=O)[C@@H](N)CSSC[C@@H](C(=O)O)NC1=O (H-CGYKRC-OH; disulfide 1-6)
Ki [1]: 5 µM

N=C(N)NCCC[C@@H]1NC(=O)C(CCCCN)NC(=O)CNC(=O)[C@@H](N)CSSC[C@@H](C(=O)O)NC(=O)[C@H](CCCNC(=N)N)NC1=O (single isomer, unassigned)
Ki [1]: 3.5 µM

CC(C)C[C@@H]1NC(=O)CNC(=O)[C@H](Cc2ccc(O)cc2)NC(=O)CNC(=O)[C@@H](N)CSSC[C@@H](C(=O)O)NC1=O (H-CGYGLC-OH; disulfide 1-6)
Ki [1]: > 100 µM

C[C@@H]1NC(=O)CNC(=O)[C@H](CO)NC(=O)[C@H](CCCCN)NC(=O)[C@H](CCCNC(=N)N)NC(=O)C(CCCCN)NC(=O)CNC1=O (single isomer, unassigned)
Ki [1]: 11.3 µM | Stability [2]: Stable

N=C(N)NCCC[C@@H]1NC(=O)C(CCCCN)NC(=O)CNC(=O)[C@@H](N)CSSC[C@@H](C(=O)O)NC(=O)[C@H](CO)NC(=O)[C@H](CCCCN)NC1=O (single isomer, unassigned)
metabolised at 2.5 h, 6.7 µM [3]: 50% | metabolised at 2.5 h, 3.3 µM [4]: 50% | Ki [1]: 1.4 µM | Ki [5]: > 100 µM

CC(C)C[C@@H]1NC(=O)[C@H](CCCCN)NC(=O)[C@H](CCCNC(=N)N)NC(=O)C(CCCCN)NC(=O)CNC(=O)[C@@H](N)CSSC[C@@H](C(=O)O)NC1=O (single isomer, unassigned)
metabolised at 2.5 h, 6.7 µM [3]: 50% | metabolised at 2.5 h, 3.3 µM [4]: 50% | Ki [1]: 2.5 µM

CC(C)C[C@@H]1NC(=O)[C@H](CCCCN)NC(=O)[C@H](Cc2ccc(O)cc2)NC(=O)CNC(=O)[C@@H]2CSSC[C@H](NC1=O)C(=O)N[C@@H](Cc1cnc[nH]1)C(=O)N1C[C@H](O)C[C@H]1C(=O)N[C@H](C(=O)O)CSSC[C@H](NC(=O)[C@@H](NC(=O)CNC(=O)[C@@H](N)CC(N)=O)C(C)C)C(=O)N2
Ki [1]: 9 µM

CC(C)C[C@@H]1NC(=O)[C@H](CCCCN)NC(=O)CNC(=O)CNC(=O)[C@@H](N)CSSC[C@@H](C(=O)O)NC1=O (H-CGGKLC-OH; disulfide 1-6)
Ki [1]: 15.1 µM

C[C@@H]1NC(=O)[C@@H](CS)NC(=O)CNC(=O)[C@H](CO)NC(=O)[C@H](CCCCN)NC(=O)[C@H](CCCNC(=N)N)NC(=O)C(CCCCN)NC(=O)CNC1=O (single isomer, unassigned)
metabolised at 2.5 h, 3.3 µM [4]: 25% | remaining at 4 h [6]: 50% | Ki [1]: 2.2 µM | Stability [7]: Stable | Ki [5]: > 100 µM

CC(C)C[C@@H]1NC(=O)[C@H](CCCCN)NC(=O)C(Cc2ccc(O)cc2)NC(=O)CNC(=O)[C@@H](N)CSSC[C@@H](C(=O)O)NC1=O (single isomer, unassigned)
inhibition (dengue virus type 2): inactive | Ki [1]: 12.5 µM | Ki [5]: > 100 µM

NCCCC[C@@H]1NC(=O)[C@H](Cc2ccc(O)cc2)NC(=O)CNC(=O)[C@@H](N)CSSC[C@@H](C(=O)O)NC(=O)CNC1=O (H-CGYKGC-OH; disulfide 1-6)
Ki [1]: 12 µM

H-CAGKRKSG-OH
Stability [8]: Stable | Ki [1]: 42 µM
